Experimental data reported in ChEMBL document CHEMBL1132620, “Piperazine imidazo[1,5-a]quinoxaline ureas as high-affinity GABAA ligands of dual functionality” (J Med Chem, 1999).
The source made the active and inactive calls. The rule behind the calls is not given here.

Legend:
[1] = target: T1, GABA-A receptor; alpha-1/beta-2/gamma-2 (Homo sapiens) (UniProt P14867+P47870+P18507); assay: (§1) In vitro GABA-mediated chloride current in A293 cells expressing GABA-A benzodiazepine receptor alpha-1-beta-2-gamma-2 subunits at 5 uM; format: functional, cell-based; conditions: HEK293
[2] = target: T2, GABA-A receptor; anion channel (Rattus norvegicus) (UniProt O09028+P15431+P18506+P18508+P19969+P20236+P23574+P23576+P28471+P28473+P30191+P62813+P63079+P63138+Q91ZM7+Q9ES14); assay: Shift in [35S]TBPS binding to GABA-A Benzodiazepine receptor of rat brain membrane
Rattus norvegicus = assay: In vivo efficacy evaluated for ability to antagonize metrazole induced clonic convulsions in rat after ip injection; format: functional
Mus musculus [3] = species on record: Mus musculus; assay: Ability to antagonize the muscle relaxation effect in mice caused by a benzodiazepine full agonist, triazolam.; format: functional
Summary of the method: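 Muscle relaxation induced by triazolam; test compound and triazolam given separately, traction scored 30 min after dosing; ED50 for blocking the relaxant effect.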

Mus musculus [4] = assay: In vivo acute electroshock physical dependence activity in mice; Not active.; format: functional, organism-based
[5] = target: T2, GABA-A receptor; anion channel (Rattus norvegicus); assay: (§2) Displacement of [3H]flunitrazepam from GABA-A benzodiazepine receptor of rat cortical membranes; format: cell membranes; set-up: concentration or dose not given beside the values; conditions: Membrane, concentration not given here
Summary of the method: (§3)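 Rat membranes incubated 60 min at 4 °C with [3H]flunitrazepam, 50 µg membrane protein and graded test drug in 200 µL containing NaCl, 10 mM Hepes/Tris pH 7.4 and 1 mM MgCl2; bound ligand separated by rapid filtration on GF/B; mean affinity, SE ≤10% of mean.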

[6] = target: GABA-A receptor; anion channel; assay: as §2; format: cell membranes, Membrane; summary of the method: as §3
[7] = target: T1, GABA-A receptor; alpha-1/beta-2/gamma-2 (Homo sapiens); assay: as §1; format: functional, cell-based; conditions: HEK293; remark: listed apart in the source
Mus musculus [8] = assay: In vivo acute electroshock physical dependence activity in mice; Active; format: functional, organism-based
Mus musculus [9] = assay: In vivo efficacy is evaluated by percent control of cerebellar GMP levels in (drug+stress) treated mice/mice under stress; format: functional; set-up: concentration or dose not given beside the values
Summary of the method: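 Male CF-1 mice given drug orally in vehicle 122 before electric footshock stress, controls given vehicle (1 mL/100 g); killed 30 min after treatment; cerebellum homogenized in 1% perchloric acid, iced 30 min, boiled 5 min, spun 17000g 20 min; supernatant cGMP by radioimmunoassay, expressed as % of stress control.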

Compound	Change in Cl- current [1]	Shift [2]	inhibition [5]	Ki [6]	Change in Cl- current [7]	ED50 (Rattus norvegicus)	ED50 (Mus musculus [3])	Acute electroshock activity (Mus musculus [4])	Acute electroshock activity (Mus musculus [8])	Control (Mus musculus [9])
Cc1ccc2c(c1)N(C(=O)N1C[C@H](C)N[C@@H](C)C1)Cc1c(C(=O)OC(C)(C)C)ncn1-2	1.3	0.77	17%	0.0256 µM	1.3	7.4 mg/kg	> 30 mg/kg		Active	79%
C[C@@H]1CN(C(=O)N2Cc3c(C(=O)OC(C)(C)C)ncn3-c3ccc(C(F)(F)F)cc32)C[C@H](C)N1C	0.81	0.26	17%	0.0314 µM		6.2 mg/kg	21.8 mg/kg		Active	
C[C@@H]1CN(C(=O)N2Cc3c(C(=O)OC(C)(C)C)ncn3-c3cccc(Cl)c32)C[C@H](C)N1C	0.71	0.22	49%	0.0563 µM		> 50 mg/kg	> 30 mg/kg	inactive		102%
C[C@H]1CN(C(=O)N2Cc3c(C(=O)OC(C)(C)C)ncn3-c3ccc(C(F)(F)F)cc32)C[C@H](C)N1	1	0.41		0.277 µM	0.5	39.7 mg/kg	> 30 mg/kg		Active	
C[C@@H]1CN(C(=O)N2Cc3c(C(=O)OC(C)(C)C)ncn3-c3ccc(C(F)(F)F)cc32)CCN1	1	0.6	30%	0.0232 µM	1	8.9 mg/kg	> 30 mg/kg			88%
C[C@H]1CN(C(=O)N2Cc3c(C(=O)OC(C)(C)C)ncn3-c3ccc(C(F)(F)F)cc32)CCN1	0.7	0.54	21%	0.0428 µM	0.8	25 mg/kg	> 30 mg/kg	inactive		82%
CC(C)(C)OC(=O)c1ncn2c1CN(C(=O)N1CCN(c3ccccn3)CC1)c1cc(Cl)ccc1-2	0.83	0.32	3.4%	0.0151 µM	0.35	> 50 mg/kg	> 30 mg/kg		Active	
CC(C)(C)OC(=O)c1ncn2c1CN(C(=O)N1CC3CC1CN3)c1cc(Cl)ccc1-2 (stereo unspecified)	0.5	0.33	4%	0.0301 µM	0.3	> 50 mg/kg		inactive		
C[C@@H]1CN(C(=O)N2Cc3c(C(=O)OC(C)(C)C)ncn3-c3ccc(Cl)cc32)C[C@H](C)N1CC(F)(F)F	0	0.67	19%	0.0378 µM	0.5	42 mg/kg	> 30 mg/kg	inactive		

Now those with a lower Ki [6], led by results:

Change in Cl- current [1]	Shift [2]	inhibition [5]	Ki [6]	Change in Cl- current [7]	Compound	ED50 (Rattus norvegicus)	ED50 (Mus musculus [3])	Acute electroshock activity (Mus musculus [4])	Acute electroshock activity (Mus musculus [8])	Control (Mus musculus [9])
0	-0.01	13%	0.00303 µM	0.33	CC1(C)CN(C(=O)N2Cc3c(C(=O)OC(C)(C)C)ncn3-c3ccc(Cl)cc32)CCN1	> 50 mg/kg	> 30 mg/kg	inactive		
0.5	0.15	84%	0.0105 µM	0.94	CCCC(=O)O.CCN1[C@H](C)CN(C(=O)N2Cc3c(C(=O)OC(C)(C)C)ncn3-c3ccc(Cl)cc32)C[C@@H]1C	3.7 mg/kg	> 30 mg/kg	inactive		88%
0.9	0.76	8%	0.00418 µM		C[C@@H]1CN(C(=O)N2Cc3c(C(=O)OC(C)(C)C)ncn3-c3ccc(Cl)cc32)C[C@H](C)N1S(C)(=O)=O.ClCCl	> 50 mg/kg	> 30 mg/kg	inactive		
1	0.81	10%	0.0109 µM	0.8	CC(C)(C)OC(=O)c1ncn2c1CN(C(=O)N1CCN(CC(F)(F)F)CC1)c1cc(Cl)ccc1-2	> 50 mg/kg	> 30 mg/kg	inactive		
1.14	0.77	47%	0.0032 µM		CC1(C)CN(C(=O)N2Cc3c(C(=O)OC(C)(C)C)ncn3-c3ccc(Cl)cc32)CC(C)(C)N1	3.7 mg/kg	> 30 mg/kg		Active	40%
0.17	0.18	68%	0.00448 µM	0.5	CC1CN(C(=O)N2Cc3c(C(=O)OC(C)(C)C)ncn3-c3ccc(Cl)cc32)CCN1 (stereo unspecified)	8.8 mg/kg	> 30 mg/kg		Active	
0.75	0.76	24%	0.00539 µM	0.42	CC(C)(C)OC(=O)c1ncn2c1CN(C(=O)N1CCN(C3CC3)CC1)c1cc(Cl)ccc1-2	12.5 mg/kg	> 30 mg/kg	inactive		
0	-0.018	82%	0.00304 µM	0.5	C[C@@H]1CN(C(=O)N2Cc3c(C(=O)OC(C)(C)C)ncn3-c3ccccc32)C[C@H](C)N1	> 50 mg/kg	> 30 mg/kg			94%
0.5	0.21	11%	0.00435 µM	1.1	CN1CCN(C(=O)N2Cc3c(C(=O)OC(C)(C)C)ncn3-c3ccc(Cl)cc32)CC1(C)C	35.3 mg/kg	> 30 mg/kg	inactive		
0	-0.14	95%	0.00104 µM	0.5	C[C@@H]1CN(C(=O)N2Cc3c(C(=O)OC(C)(C)C)ncn3-c3ccc(F)cc32)C[C@H](C)N1	35.3 mg/kg	> 30 mg/kg			74%
0.79	0.94	22%	0.00466 µM		CC(=O)N1[C@H](C)CN(C(=O)N2Cc3c(C(=O)OC(C)(C)C)ncn3-c3ccc(Cl)cc32)C[C@@H]1C	14.8 mg/kg	> 30 mg/kg		Active	
0	0.02	69%	0.00345 µM	0.72	CC1CNCC(C)N1C(=O)N1Cc2c(C(=O)OC(C)(C)C)ncn2-c2ccc(F)cc21 (stereo unspecified)	10.5 mg/kg	> 30 mg/kg			100%
